In ChEMBL document CHEMBL5113397, “Identification, optimization, and biological evaluation of 3-O-β-chacotriosyl ursolic acid derivatives as novel SARS-CoV-2 entry inhibitors by targeting the prefusion state of spike protein” (Eur J Med Chem, 2022):
pEC50: −log10 of the molar value. Activity calls are given as the source filed them. The calls are words filed in the database; no cut-off is given here.

Experiments:
SARS-CoV-2 [1] = test: Antiviral activity against pseudovirus SARS-CoV-2 spike protein infected human HEK293T cells overexpressing ACE2 assessed as inhibition on pseudovirus infection at 40 uM incubated for 48 hrs by luciferase assay; format: functional; conditions: Severe acute respiratory syndrome coronavirus 2, HEK-293T
Outline: (§1)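 S plasmid (wild type, or E484K, D614G or N501Y mutant) transfected into 293T cells; PsV-containing supernatant harvested at 48 h. 293T-ACE2 cells seeded 24 h ahead, then given an equal-volume mix of compound dilutions and PsV supernatant for 48 h. Cells lysed and luciferase activity quantified. Mean ± SD of three experiments.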

SARS-CoV-2 [2] = test: Antiviral activity against pseudovirus SARS-CoV-2 spike protein infected human HEK293T cells overexpressing ACE2 assessed as inhibition on pseudovirus infection at 10 uM incubated for 48 hrs by luciferase assay; format: functional; conditions: Severe acute respiratory syndrome coronavirus 2, HEK-293T; outline: as §1
SARS-CoV-2 [3] = test: Antiviral activity against pseudovirus SARS-CoV-2 spike protein with E484K mutant infected human HEK293T cells overexpressing ACE2 assessed as inhibition on pseudovirus infection at 5 to 40 uM incubated for 48 hrs by luciferase assay; format: functional, organism-based; conditions: Severe acute respiratory syndrome coronavirus 2, dose 5-40 µM; outline: as §1
[4] = Selectivity index, ratio of CC50 for cytotoxicity against human HEK293T cells overexpressing human ACE2 to EC50 for antiviral activity against SARS-CoV-2 VSV-G pseudotyped virus infected human HEK293T cells overexpressing ACE2; format: toxicity, cell-based; conditions: read-out: Ratio CC50/EC50
SARS-CoV-2 [5] = test: Antiviral activity against pseudovirus SARS-CoV-2 spike protein mutant Omicron variant infected human HEK293T cells overexpressing ACE2 assessed as inhibition on viral entry incubated for 48 hrs by luciferase assay; format: functional, organism-based, Severe acute respiratory syndrome coronavirus 2
SARS-CoV-2 [6] = test: Antiviral activity against pseudovirus SARS-CoV-2 spike protein infected human HEK293T cells overexpressing ACE2 assessed as inhibition on pseudovirus infection incubated for 48 hrs by luciferase assay; format: functional, organism-based; conditions: Severe acute respiratory syndrome coronavirus 2, HEK-293T; outline: as §1
SARS-CoV-2 [7] = test: Antiviral activity against pseudotyped spike protein mutant B.1.351 SARS-CoV-2 Beta variant infected human HEK293T cells overexpressing ACE2 assessed as inhibition on viral entry incubated for 48 hrs by luciferase assay; format: functional, organism-based, Severe acute respiratory syndrome coronavirus 2
SARS-CoV-2 [8] = test: Antiviral activity against pseudotyped spike protein mutant P.10 SARS-CoV-2 Gamma variant infected human HEK293T cells overexpressing ACE2 assessed as inhibition on viral entry incubated for 48 hrs by luciferase assay; format: functional, organism-based, Severe acute respiratory syndrome coronavirus 2
SARS-CoV-2 [9] = test: Antiviral activity against pseudovirus SARS-CoV-2 spike protein with N501Y mutant infected human HEK293T cells overexpressing ACE2 assessed as inhibition on pseudovirus infection at 5 to 40 uM incubated for 48 hrs by luciferase assay; format: functional, organism-based; conditions: Severe acute respiratory syndrome coronavirus 2, dose 5-40 µM; outline: as §1
SARS-CoV-2 [10] = test: Antiviral activity against SARS-CoV-2 VSV-G pseudotyped virus infected human HEK293T cells overexpressing ACE2 incubated for 48 hrs by luciferase assay; format: functional, organism-based; conditions: Severe acute respiratory syndrome coronavirus 2, HEK-293T
SARS-CoV-2 [11] = test: Antiviral activity against pseudovirus spike protein mutant B.1.617.2 SARS-CoV-2 Delta variant infected human HEK293T cells overexpressing ACE2 assessed as inhibition on viral entry incubated for 48 hrs by luciferase assay; format: functional, organism-based, Severe acute respiratory syndrome coronavirus 2
SARS-CoV-2 [12] = test: Antiviral activity against pseudovirus SARS-CoV-2 spike protein with D614G mutant infected human HEK293T cells overexpressing ACE2 assessed as inhibition on pseudovirus infection at 5 to 40 uM incubated for 48 hrs by luciferase assay; format: functional, organism-based; conditions: Severe acute respiratory syndrome coronavirus 2, dose 5-40 µM; outline: as §1
SARS-CoV-2 [13] = test: Antiviral activity against pseudotyped spike protein mutant B.1.1.7 SARS-CoV-2 Alpha variant infected human HEK293T cells overexpressing ACE2 assessed as inhibition on viral entry incubated for 48 hrs by luciferase assay; format: functional, organism-based, Severe acute respiratory syndrome coronavirus 2

SMILES	inhibition at 40 µM (SARS-CoV-2 [1]) [%]	inhibition at 10 µM (SARS-CoV-2 [2]) [%]	pEC50 (SARS-CoV-2 [6])	other results
C[C@H]1[C@H](C)CC[C@]2(C(=O)Nc3ccc4ccccc4c3)CC[C@]3(C)C(=CC[C@@H]4[C@@]5(C)CC[C@H](O[C@@H]6O[C@H](CO)[C@@H](O[C@@H]7O[C@@H](C)[C@H](O)[C@@H](O)[C@H]7O)[C@H](O)[C@H]6O[C@@H]6O[C@@H](C)[C@H](O)[C@@H](O)[C@H]6O)C(C)(C)[C@@H]5CC[C@]43C)[C@H]12	-7.27	14.5	–	–
C[C@H]1[C@H](C)CC[C@]2(C(=O)NC(c3ccccc3)c3ccccc3)CC[C@]3(C)C(=CC[C@@H]4[C@@]5(C)CC[C@H](O[C@@H]6O[C@H](CO)[C@@H](O[C@@H]7O[C@@H](C)[C@H](O)[C@@H](O)[C@H]7O)[C@H](O)[C@H]6O[C@@H]6O[C@@H](C)[C@H](O)[C@@H](O)[C@H]6O)C(C)(C)[C@@H]5CC[C@]43C)[C@H]12	0.47	1.58	–	–
C[C@H]1[C@H](C)CC[C@]2(C(=O)Nc3ccc4sccc4c3)CC[C@]3(C)C(=CC[C@@H]4[C@@]5(C)CC[C@H](O[C@@H]6O[C@H](CO)[C@@H](O[C@@H]7O[C@@H](C)[C@H](O)[C@@H](O)[C@H]7O)[C@H](O)[C@H]6O[C@@H]6O[C@@H](C)[C@H](O)[C@@H](O)[C@H]6O)C(C)(C)[C@@H]5CC[C@]43C)[C@H]12	-31.8	-21.7	–	–
COc1cccc(OC)c1NC(=O)[C@]12CC[C@@H](C)[C@H](C)[C@H]1C1=CC[C@@H]3[C@@]4(C)CC[C@H](O[C@@H]5O[C@H](CO)[C@@H](O[C@@H]6O[C@@H](C)[C@H](O)[C@@H](O)[C@H]6O)[C@H](O)[C@H]5O[C@@H]5O[C@@H](C)[C@H](O)[C@@H](O)[C@H]5O)C(C)(C)[C@@H]4CC[C@@]3(C)[C@]1(C)CC2	46.8	96.8	5.01	inhibition (SARS-CoV-2 [3]): Active; selectivity ratio [4]: > 10.2; pEC50 (SARS-CoV-2 [5]): 5.14; pEC50 (SARS-CoV-2 [7]): 4.94; pEC50 (SARS-CoV-2 [8]): 5.58; inhibition (SARS-CoV-2 [9]): Active; pEC50 (SARS-CoV-2 [10]): < 4.00; pEC50 (SARS-CoV-2 [11]): 5.75; inhibition (SARS-CoV-2 [12]): Active; pEC50 (SARS-CoV-2 [13]): 5.11
COc1ccccc1NC(=O)[C@]12CC[C@@H](C)[C@H](C)[C@H]1C1=CC[C@@H]3[C@@]4(C)CC[C@H](O[C@@H]5O[C@H](CO)[C@@H](O[C@@H]6O[C@@H](C)[C@H](O)[C@@H](O)[C@H]6O)[C@H](O)[C@H]5O[C@@H]5O[C@@H](C)[C@H](O)[C@@H](O)[C@H]5O)C(C)(C)[C@@H]4CC[C@@]3(C)[C@]1(C)CC2	–	–	4.97	selectivity ratio [4]: 4.05
C[C@H]1[C@H](C)CC[C@]2(C(=O)Nc3ccc4c(c3)OCCO4)CC[C@]3(C)C(=CC[C@@H]4[C@@]5(C)CC[C@H](O[C@@H]6O[C@H](CO)[C@@H](O[C@@H]7O[C@@H](C)[C@H](O)[C@@H](O)[C@H]7O)[C@H](O)[C@H]6O[C@@H]6O[C@@H](C)[C@H](O)[C@@H](O)[C@H]6O)C(C)(C)[C@@H]5CC[C@]43C)[C@H]12	-2.49	30.4	–	–
C[C@H]1[C@H](C)CC[C@]2(C(=O)NCc3ccccc3)CC[C@]3(C)C(=CC[C@@H]4[C@@]5(C)CC[C@H](O[C@@H]6O[C@H](CO)[C@@H](O[C@@H]7O[C@@H](C)[C@H](O)[C@@H](O)[C@H]7O)[C@H](O)[C@H]6O[C@@H]6O[C@@H](C)[C@H](O)[C@@H](O)[C@H]6O)C(C)(C)[C@@H]5CC[C@]43C)[C@H]12	59.2	92.5	4.92	selectivity ratio [4]: > 10; pEC50 (SARS-CoV-2 [10]): < 4.00
C[C@H]1[C@H](C)CC[C@]2(C(=O)Nc3ccc(-c4ccccc4)cc3)CC[C@]3(C)C(=CC[C@@H]4[C@@]5(C)CC[C@H](O[C@@H]6O[C@H](CO)[C@@H](O[C@@H]7O[C@@H](C)[C@H](O)[C@@H](O)[C@H]7O)[C@H](O)[C@H]6O[C@@H]6O[C@@H](C)[C@H](O)[C@@H](O)[C@H]6O)C(C)(C)[C@@H]5CC[C@]43C)[C@H]12	16.9	27.4	–	–
C[C@H]1[C@H](C)CC[C@]2(C(=O)Nc3ccccc3Cl)CC[C@]3(C)C(=CC[C@@H]4[C@@]5(C)CC[C@H](O[C@@H]6O[C@H](CO)[C@@H](O[C@@H]7O[C@@H](C)[C@H](O)[C@@H](O)[C@H]7O)[C@H](O)[C@H]6O[C@@H]6O[C@@H](C)[C@H](O)[C@@H](O)[C@H]6O)C(C)(C)[C@@H]5CC[C@]43C)[C@H]12	–	–	4.90	–
C[C@H]1[C@H](C)CC[C@]2(C(=O)Nc3ccc4ncccc4c3)CC[C@]3(C)C(=CC[C@@H]4[C@@]5(C)CC[C@H](O[C@@H]6O[C@H](CO)[C@@H](O[C@@H]7O[C@@H](C)[C@H](O)[C@@H](O)[C@H]7O)[C@H](O)[C@H]6O[C@@H]6O[C@@H](C)[C@H](O)[C@@H](O)[C@H]6O)C(C)(C)[C@@H]5CC[C@]43C)[C@H]12	27.4	33.1	–	–
C[C@H]1[C@H](C)CC[C@]2(C(=O)NCCc3ccccc3)CC[C@]3(C)C(=CC[C@@H]4[C@@]5(C)CC[C@H](O[C@@H]6O[C@H](CO)[C@@H](O[C@@H]7O[C@@H](C)[C@H](O)[C@@H](O)[C@H]7O)[C@H](O)[C@H]6O[C@@H]6O[C@@H](C)[C@H](O)[C@@H](O)[C@H]6O)C(C)(C)[C@@H]5CC[C@]43C)[C@H]12	28.2	49.5	–	–
C[C@H]1[C@H](C)CC[C@]2(C(=O)Nc3ccc(Cc4ccccc4)cc3)CC[C@]3(C)C(=CC[C@@H]4[C@@]5(C)CC[C@H](O[C@@H]6O[C@H](CO)[C@@H](O[C@@H]7O[C@@H](C)[C@H](O)[C@@H](O)[C@H]7O)[C@H](O)[C@H]6O[C@@H]6O[C@@H](C)[C@H](O)[C@@H](O)[C@H]6O)C(C)(C)[C@@H]5CC[C@]43C)[C@H]12	10.3	19.2	–	–
C[C@H]1[C@H](C)CC[C@]2(C(=O)N3CCc4ccccc4C3)CC[C@]3(C)C(=CC[C@@H]4[C@@]5(C)CC[C@H](O[C@@H]6O[C@H](CO)[C@@H](O[C@@H]7O[C@@H](C)[C@H](O)[C@@H](O)[C@H]7O)[C@H](O)[C@H]6O[C@@H]6O[C@@H](C)[C@H](O)[C@@H](O)[C@H]6O)C(C)(C)[C@@H]5CC[C@]43C)[C@H]12	32.5	58.7	–	–
O=C(/C=C/c1ccc(O)c2oc(-c3ccc(O)c(O)c3)cc12)O[C@H](Cc1ccc(O)c(O)c1)C(=O)O	80.2	98.3	–	–
COc1ccc(CNC(=O)[C@]23CC[C@@H](C)[C@H](C)[C@H]2C2=CC[C@@H]4[C@@]5(C)CC[C@H](O[C@@H]6O[C@H](CO)[C@@H](O[C@@H]7O[C@@H](C)[C@H](O)[C@@H](O)[C@H]7O)[C@H](O)[C@H]6O[C@@H]6O[C@@H](C)[C@H](O)[C@@H](O)[C@H]6O)C(C)(C)[C@@H]5CC[C@@]4(C)[C@]2(C)CC3)cc1	36.3	85.7	4.93	selectivity ratio [4]: > 10; pEC50 (SARS-CoV-2 [10]): < 4.00
C[C@H]1[C@H](C)CC[C@]2(C(=O)Nc3ccc4c(cnn4C)c3)CC[C@]3(C)C(=CC[C@@H]4[C@@]5(C)CC[C@H](O[C@@H]6O[C@H](CO)[C@@H](O[C@@H]7O[C@@H](C)[C@H](O)[C@@H](O)[C@H]7O)[C@H](O)[C@H]6O[C@@H]6O[C@@H](C)[C@H](O)[C@@H](O)[C@H]6O)C(C)(C)[C@@H]5CC[C@]43C)[C@H]12	41.1	51.9	–	–
